Our source for the IC50, Activity and inhibition values is ChEMBL document CHEMBL3102834, “Discovery of 5-substituted pyrrolo[2,3-d]pyrimidine antifolates as dual-acting inhibitors of glycinamide ribonucleotide formyltransferase and 5-aminoimidazole-4-carboxamide ribonucleotide formyltransferase in de novo purine nucleotide biosynthesis: implications of inhibiting …” (J Med Chem, 2013).

Experiment [1] can be described thus: Cytotoxicity against chinese hamster R2(VC) cells after 96 hrs by CellTitre-Blue fluorescence assay. As to conditions: Cricetulus griseus. Format: functional, cell-based. Summed up:
(§1)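 CHO sublines were grown in FF-RPMI/DFBS; transfectants were maintained with G418. Cells were exposed to antifolate (0–1 μM) for 96 h at 37 °C with 2 nM LCV (RT16) or 25 nM LCV (R2/PCFT4). PC43-10 cells were grown in standard RPMI1640/DFBS instead. FRα specificity was tested by adding 200 nM folic acid. Viable cells were read by CellTiter-Blue fluorescence (ex 560/em 590), and IC50 was taken from dose–response curves; means of 3–10 experiments.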

Experiment [2] is described as follows: Cytotoxicity against chinese hamster RT16 cells expressing human FRalpha after 96 hrs by CellTitre-Blue fluorescence assay. As to conditions: Cricetulus griseus, RT16, 96 h. In kind it is functional, cell-based. Summed up: as §1
The subject of experiment [3] is KB. The experiment in a line: Cytotoxicity against human KB cells at 10 uM incubated for 48 hrs followed by compound washout measured after 10 days by colony forming assay. In kind it is functional, cell-based. An outline of the steps:
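About 500 KB cells were plated in FF-RPMI/DFBS with 2 nM LCV for 24 h. Drug (0–10 μM) was then added, and exposure is stated as 24 h in Methods and 48 h in the legend. Medium was replaced with drug-free FF-RPMI plus 2 nM LCV for 8–10 days. Colonies were fixed with 5% TCA, stained with 1% methylene blue in borate buffer pH 8.8, and counted; three experiments.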

The subject of experiment [4] is KB. Kind of experiment: Induction of apoptosis in human KB cells assessed as early apoptotic cells at 1 uM after 96 hrs by Annexin V-FITC/7-AAD staining-based flow cytometry (reference value: 0.485%). In kind it is functional. (In general: Flow cytometry measures light scatter and fluorescence of single cells or particles in a stream.)
For experiment [5], the system named is KB. Kind of experiment: Cytotoxicity against human KB cells expressing human RFC/FRalpha/PCFT assessed as depletion of ATP pools at 1 uM after 24 hrs by ion-pair HPLC analysis. In kind it is functional. Summed up:
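KB cells in FF-RPMI/10% DFBS with 2 mM glutamine and 2 nM LCV were exposed to 1 μM drug for 24 h. They were trypsinized and washed, and nucleotides were extracted. ATP was quantified by reversed-phase ion-pair HPLC on a C18 column. Results are means ± standard errors.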

The target of experiment [6] is Bifunctional purine biosynthesis protein ATIC (Homo sapiens) (UniProt P31939). Kind of experiment: Inhibition of AICARFTase in human KB cells assessed as accumulation of ZMP at 1 uM after 48 hrs by HPLC analysis. Format: cell-based. An outline of the steps: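 KB cells were treated with 1 μM drug for 48 h in FF-RPMI/10% DFBS with 2 nM LCV. Metabolites were extracted with 5% TCA and then ether. They were separated by SAX ion-exchange HPLC using an NH4H2PO4 gradient (5 mM pH 2.8 to 750 mM pH 3.9) over 25 min with detection at 280 nm. ZMP was quantified against a standard curve with an AraCMP internal control; three experiments.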
Bifunctional purine biosynthesis protein ATIC (Homo sapiens), sequence (P31939 whole entry, looked up): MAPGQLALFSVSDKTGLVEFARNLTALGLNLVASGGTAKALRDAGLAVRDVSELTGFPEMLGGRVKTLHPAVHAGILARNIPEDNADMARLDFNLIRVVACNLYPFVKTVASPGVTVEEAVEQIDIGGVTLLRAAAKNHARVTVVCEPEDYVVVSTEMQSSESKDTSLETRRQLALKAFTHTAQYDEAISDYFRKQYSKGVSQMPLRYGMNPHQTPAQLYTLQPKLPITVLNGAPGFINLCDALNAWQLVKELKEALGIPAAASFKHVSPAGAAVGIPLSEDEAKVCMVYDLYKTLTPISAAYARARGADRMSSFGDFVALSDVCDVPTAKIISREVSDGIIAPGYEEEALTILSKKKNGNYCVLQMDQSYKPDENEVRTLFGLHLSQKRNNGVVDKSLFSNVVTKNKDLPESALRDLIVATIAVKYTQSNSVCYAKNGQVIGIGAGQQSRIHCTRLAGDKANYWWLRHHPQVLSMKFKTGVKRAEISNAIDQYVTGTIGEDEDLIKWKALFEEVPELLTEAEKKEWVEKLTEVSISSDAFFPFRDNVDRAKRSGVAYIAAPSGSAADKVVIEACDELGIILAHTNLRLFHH

Experiment [7] relates to KB. The experiment in a line: Cytotoxicity against human KB cells expressing human RFC/FRalpha/PCFT after 96 hrs by CellTitre-Blue fluorescence assay in presence of adenosine. Format: functional, cell-based. An outline of the steps:
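KB cells were grown in FF-RPMI with DFBS and 2 nM LCV, exposed to antifolate (0–1 μM) for 96 h at 37 °C, and read by CellTiter-Blue fluorescence. IC50 was taken from dose–response curves relative to untreated cells. Protection arms added adenosine 60 μM, thymidine 10 μM, AICA 320 μM, or folic acid 200 nM. Means of 3–10 experiments.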

The subject of experiment [8] is KB. The experiment in a line: Cell cycle arrest in human KB cells assessed as accumulation at sub-G1 phase at 1 uM after 96 hrs by propidium iodide staining-based flow cytometry (reference value: 3.5%). In kind it is functional.

Active and inactive are the calls of the source. The rule behind the calls is not given here.

As a reminder, the IC50 is the concentration that inhibits the measured activity by half. By inhibition is commonly meant the change of the read-out against control, counted positive when it falls. Turning to `Nc1nc2[nH]cc(CCCCc3ccc(C(=O)N[C@@H](CCC(=O)O)C(=O)O)cc3)c2c(=O)[nH]1`, the IC50 in experiment [1] is over 1000 nM; in experiment [2], 8.6 nM. Further, the outcome in experiment [3] was Active. For the same compound, the Activity in experiment [4] stood at 33.8%; in experiment [8], 36.7%. In experiment [5], the inhibition at 1 µM is over 90%. Also, the inhibition entry in experiment [6] is “Active”. Moreover, the outcome in experiment [7] was inactive.
